Assays:
NUDT15 [1] = conditions: read-out: Km of NUDT15 for 6-thio-dGTP; cited from earlier work
NUDT15 [2] = target: T1, NUDT15 (Homo sapiens, UniProt Q9NV35); assay: PPiLight inorganic pyrophosphate assay, 6-thio-dGTPase activity; assay type: biochemical
T1 sequence (Q9NV35 1-164): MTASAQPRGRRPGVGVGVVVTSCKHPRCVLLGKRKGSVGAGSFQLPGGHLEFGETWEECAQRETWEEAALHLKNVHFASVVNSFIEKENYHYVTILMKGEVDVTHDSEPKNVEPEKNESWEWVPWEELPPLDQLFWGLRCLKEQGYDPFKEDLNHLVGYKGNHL
Method in brief: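 6-thio-dGTPase activity of 10 nM NUDT15 in 100 mM Tris acetate pH 7.5, 40 mM NaCl, 100 mM Mg acetate, 1 mM DTT, with 2.5 μM 6-thio-dGTP. Test-compound dilution series ran 13.3 μM–75 pM or 15 μM–2.2 nM, depending on compound. Shaken 30 min at 22 °C; formed PPi detected by PPiLight luminescence.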

[3] = system: BJ-RAS cells versus BJ-hTERT cells; assay: Resazurin viability assay, isogenic fibroblasts; assay type: cell-based, human
NB4 and HL-60 cells = assay: Thiopurine/TH1760 dose-matrix, resazurin viability; assay type: cell-based, human; conditions: combined with 6-TG or 6-MP, dose-dependent
Method in brief: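 NB4 and HL-60 cells treated with a dose matrix of 6-TG or 6-MP combined with test compound (pre-treatment 3 h). Resazurin read-out four days after treatment (544/590 nm), viability normalised to DMSO controls. Relative viabilities used for EC50 fitting and SynergyFinder synergy scores. Knockdown matrix in NB4 shRNA lines: 96 h, n=2.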

NB4 cells = assay: Alkaline comet assay; assay type: cell-based, human; conditions: NB4, 10 μM TH1760 + 6-TG, 48 h
NUDT15 [4] = target: T1, NUDT15; assay: Differential scanning fluorimetry; assay type: binding; conditions: over the DMSO control, dose-dependent
NUDT15 [5] = target: T1, NUDT15; assay: Enzyme-coupled malachite green; assay type: biochemical; conditions: MG assay
Method in brief: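 Excess E. coli pyrophosphatase (0.4 U/mL) added for 20 min, then malachite green for 15 min; A630 read. Buffer-only wells served as the full-inhibition control. Two experiments, each in duplicate.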

Row | SMILES | Km (NUDT15 [1]) | potency improvement as compared to TH884 (NUDT15 [2]) | sensitization to 6-TG, tumorigenic versus non-transformed cells [3] | reduction of thiopurine EC50 values (NB4 and HL-60 cells) | 6-TG-induced DNA damage (comet tail moment) (NB4 cells) | increase of NUDT15 melting temperature (NUDT15 [4]) | improvement of potency compared to hit compound TH884 (NUDT15 [5])
1 | Nc1nc2c(ncn2[C@H]2C[C@H](O)[C@@H](COP(=O)(O)OP(=O)(O)OP(=O)(O)O)O2)c(=S)[nH]1 [Compound 6-thio-dGTP, 6-thio-dGTP] | 2 µM | – | – | – | – | – | –
2 | O=C(c1ccc2[nH]ccc2c1)N1CCN(S(=O)(=O)c2ccc3[nH]c(=O)oc3c2)CC1 [Compound 18] | – | over 200 fold | preferentially sensitized BJ-RAS cells to 6-TG versus their non-transformed counterpart BJ-hTERT cells | ~ 10 fold | potentiated 6-TG-induced DNA damage in NB4 cells | > 10 °C | more than 200 fold

— publication PMC7610571 (Nature chemical biology, 2020)
